The results in this text go back to ChEMBL document CHEMBL1128453, “Peptidyl alpha-ketoheterocyclic inhibitors of human neutrophil elastase. 3. In vitro and in vivo potency of a series of peptidyl alpha-ketobenzoxazoles” (J Med Chem, 1995).

pKi: −log10 of the molar value. Some results are limits rather than exact numbers.

Assay [1] is described as follows: Percent reduction in leukocytes following elastase challenge/treatment. In kind it is functional. More on the design: concentration or dose not given beside the values. In a few lines:
(§1)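 Male Syrian hamsters (90–110 g), anaesthetised with brevital sodium (30 mg/kg ip), received intratracheal HNE (400 μg in 0.01 M PBS). Test agent was given intratracheally, either admixed with the enzyme or predosed (shortest interval 6 h). Dose interval is the longest with significant lesion inhibition. At 24 h, wet lung weight/body weight and lavage red/white cells (Coulter) were measured. Results are % reduction scaled between the HNE and saline controls (p = 0.05).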

Assay [2] is described as follows: Evaluated for the percent reduction relative to HNE and saline controls of red blood cells. An asterisk (*) indicates (p = 0.05). In kind it is functional. In a few lines: as §1
The nature of assay [3]: Percentage reduction in erythrocytes following elastase challenge/treatment. In kind it is functional. More on the design: concentration or dose not given beside the values. The essentials:
as §1

Assay [4] has as its system Cricetinae gen. sp. Put plainly: Dose interval reported as the longest interval at which significant inhibition of HNE induced uM Dose of HNE used was 400 ug/hamster. In kind it is functional. In a few lines: as §1
The target in assay [5] is T1, Neutrophil elastase (Homo sapiens) (UniProt P08246).
T1 sequence (whole entry): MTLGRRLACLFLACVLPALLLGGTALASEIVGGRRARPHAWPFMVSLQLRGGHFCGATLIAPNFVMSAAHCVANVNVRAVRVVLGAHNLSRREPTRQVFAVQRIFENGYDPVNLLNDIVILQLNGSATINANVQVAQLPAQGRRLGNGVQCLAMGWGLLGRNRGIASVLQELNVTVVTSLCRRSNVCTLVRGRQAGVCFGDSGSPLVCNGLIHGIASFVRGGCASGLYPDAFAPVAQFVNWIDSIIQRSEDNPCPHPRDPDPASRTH
The conditions noted are these: Lung.

The next assay concerns the target T2, Neutrophil elastase (Homo sapiens, UniProt P08246).
T2 sequence (P08246 whole entry): T1 sequence (whole entry)
The assay can be described thus: Inhibition of human neutrophil elastase-catalyzed hydrolysis of the synthetic substrate MeO-Suc-Ala-Ala-Pro-Val-pNa.

Assay [6] in a line: Evaluated for the percent reduction relative to HNE and saline controls of red blood cells. In kind it is functional. In a few lines: as §1
A short description of assay [7]: Evaluated for the percent reduction relative to HNE and saline controls of white blood cells. Type of assay: functional. The essentials: as §1
In assay [8] the test system is Cricetinae gen. sp. Put plainly: Compound is evaluated for wet lung weight (LW) relative to body weight (Bw).Value is statistically significant relative to control (p = 0.05). Type of assay: functional. The essentials: as §1
Another assay deals with T3, Papain (Carica papaya, UniProt P00784).
T3 sequence (P00784 whole entry): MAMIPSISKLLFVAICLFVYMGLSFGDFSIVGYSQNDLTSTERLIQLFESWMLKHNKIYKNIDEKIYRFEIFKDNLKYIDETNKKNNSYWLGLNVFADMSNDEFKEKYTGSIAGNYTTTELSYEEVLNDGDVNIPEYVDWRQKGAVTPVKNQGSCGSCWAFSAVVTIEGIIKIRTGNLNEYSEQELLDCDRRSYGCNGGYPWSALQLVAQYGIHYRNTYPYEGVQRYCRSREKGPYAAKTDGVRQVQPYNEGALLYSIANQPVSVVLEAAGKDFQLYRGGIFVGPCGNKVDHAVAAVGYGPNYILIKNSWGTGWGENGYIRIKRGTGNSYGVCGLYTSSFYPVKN
The assay can be described thus: Binding affinity towards papain.

Another assay addresses Serine protease 1 (Homo sapiens, UniProt P07477). Put plainly: Binding affinity towards trypsin.
A further assay concerns the target Chymotrypsinogen A (Bos taurus, UniProt P00766). The assay can be described thus: Binding affinity towards chymotrypsin.
Another assay addresses Prothrombin (Homo sapiens, UniProt P00734). Put plainly: Binding affinity towards thrombin.
The target of assay [9] is T4, Angiotensin-converting enzyme (Rattus norvegicus, UniProt P47820).
T4 sequence (P47820 whole entry): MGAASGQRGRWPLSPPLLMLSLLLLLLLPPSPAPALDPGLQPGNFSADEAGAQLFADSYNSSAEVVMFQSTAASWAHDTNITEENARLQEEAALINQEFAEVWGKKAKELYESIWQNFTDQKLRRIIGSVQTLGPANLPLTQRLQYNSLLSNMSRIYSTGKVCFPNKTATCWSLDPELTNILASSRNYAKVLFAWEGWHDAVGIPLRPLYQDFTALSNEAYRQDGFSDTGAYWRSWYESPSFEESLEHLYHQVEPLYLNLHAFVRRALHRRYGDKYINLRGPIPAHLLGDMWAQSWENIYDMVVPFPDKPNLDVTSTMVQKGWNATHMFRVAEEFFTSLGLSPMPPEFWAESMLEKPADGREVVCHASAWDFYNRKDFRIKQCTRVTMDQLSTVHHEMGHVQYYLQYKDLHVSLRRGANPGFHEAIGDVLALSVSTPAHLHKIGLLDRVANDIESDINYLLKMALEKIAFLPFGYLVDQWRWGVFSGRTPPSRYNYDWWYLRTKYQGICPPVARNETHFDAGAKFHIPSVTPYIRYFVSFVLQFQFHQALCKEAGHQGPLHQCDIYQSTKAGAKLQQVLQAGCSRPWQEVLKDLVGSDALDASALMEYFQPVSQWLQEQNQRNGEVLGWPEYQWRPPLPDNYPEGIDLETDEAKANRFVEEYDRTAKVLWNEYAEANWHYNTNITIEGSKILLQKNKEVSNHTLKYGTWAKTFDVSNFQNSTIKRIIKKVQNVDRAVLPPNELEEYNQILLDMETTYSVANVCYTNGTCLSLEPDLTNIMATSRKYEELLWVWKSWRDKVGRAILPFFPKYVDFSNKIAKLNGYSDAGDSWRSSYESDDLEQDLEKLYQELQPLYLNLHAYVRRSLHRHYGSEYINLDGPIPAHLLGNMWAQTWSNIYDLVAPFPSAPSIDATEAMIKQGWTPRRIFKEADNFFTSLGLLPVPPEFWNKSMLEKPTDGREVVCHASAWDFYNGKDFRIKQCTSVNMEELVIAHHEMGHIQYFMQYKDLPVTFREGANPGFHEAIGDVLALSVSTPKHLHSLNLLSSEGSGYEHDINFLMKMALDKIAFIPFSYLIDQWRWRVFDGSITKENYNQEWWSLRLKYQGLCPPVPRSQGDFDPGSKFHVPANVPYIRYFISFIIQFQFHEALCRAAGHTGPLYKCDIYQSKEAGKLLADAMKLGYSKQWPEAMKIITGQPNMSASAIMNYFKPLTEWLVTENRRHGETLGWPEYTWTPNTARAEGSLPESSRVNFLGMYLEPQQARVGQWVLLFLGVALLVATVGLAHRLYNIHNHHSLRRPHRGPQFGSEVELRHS
Put plainly: Biological activity was measured against Angiotensin I converting enzyme.

A further assay addresses T5, Cathepsin G (Homo sapiens, UniProt P08311).
T5 sequence (P08311 whole entry): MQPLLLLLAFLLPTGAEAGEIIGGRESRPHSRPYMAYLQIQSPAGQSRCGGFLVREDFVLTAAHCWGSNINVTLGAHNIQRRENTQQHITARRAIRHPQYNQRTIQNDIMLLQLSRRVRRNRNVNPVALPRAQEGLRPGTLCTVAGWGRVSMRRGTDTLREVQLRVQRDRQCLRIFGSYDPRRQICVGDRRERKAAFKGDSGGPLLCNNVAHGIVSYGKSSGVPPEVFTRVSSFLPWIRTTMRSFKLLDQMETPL
The assay can be described thus: Binding affinity towards cathepsin G.

Sequence of Serine protease 1 (P07477 whole entry): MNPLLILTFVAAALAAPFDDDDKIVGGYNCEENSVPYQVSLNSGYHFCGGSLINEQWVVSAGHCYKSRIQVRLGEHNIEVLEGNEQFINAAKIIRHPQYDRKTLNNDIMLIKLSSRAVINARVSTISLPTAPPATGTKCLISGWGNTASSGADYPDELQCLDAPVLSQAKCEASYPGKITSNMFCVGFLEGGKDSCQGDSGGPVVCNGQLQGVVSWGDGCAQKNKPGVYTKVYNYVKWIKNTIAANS

For `CC(C)[C@H](NC(=O)[C@@H]1CCCN1C(=O)[C@@H](NC(=O)c1ccc(C(=O)O)cc1)C(C)C)C(=O)c1nc2ccccc2o1`, the Reduction in assay [1] was -1%; in [2], 49%.
Turning to `CC(C)[C@H](NC(=O)[C@@H]1CCCN1C(=O)[C@@H](NC(=O)c1ccc(NC(=O)NS(=O)(=O)c2ccc(Cl)cc2)cc1)C(C)C)C(=O)c1nc2ccccc2o1`, the Reduction stood at 68% in assay [3] and 82% in assay [1]. In addition, the Dose interval in the assay with Cricetinae gen. sp. [4] was 6 h.
The pKi is the negative decadic logarithm of the Ki, by convention in mol/L. `CC(C)[C@H](NC(=O)[C@@H]1CCCN1C(=O)[C@@H](NC(=O)c1ccc(C(=O)NS(=O)(=O)c2ccc(Cl)cc2)cc1)C(C)C)C(=O)c1nc2cc(CO)ccc2o1` had a Lw/Bw in assay [5] of 30. Also, the pKi on Neutrophil elastase is 9.18. Also, the values for the Reduction in [3] and in assay [1] were 46% and 39%, respectively.
Turning to `CC(C)[C@H](NC(=O)[C@@H]1CCCN1C(=O)[C@@H](NC(=O)c1ccc(C(=O)NS(=O)(=O)c2ccccc2)cc1)C(C)C)C(=O)c1nc2ccccc2o1`, the Lw/Bw in assay [5] came out at 29. The same molecule showed a pKi on Neutrophil elastase of 9.30. Besides, the Reduction turned out to be 58% in assay [3] and 64% in assay [1]. Besides, the Dose interval in the assay with Cricetinae gen. sp. [4] was determined as 6 h.
On to `CC(C)[C@H](NC(=O)[C@@H]1CCCN1C(=O)[C@@H](NC(=O)c1ccc(C(=O)NS(=O)(=O)c2ccc(Cl)cc2)cc1)C(C)C)C(=O)c1nc2cc(C(=O)O)ccc2o1`, for which, in assay [5], the Lw/Bw is 63. The molecule further had a pKi on Neutrophil elastase of 9.19. The Reduction in assay [3] stood at 94%; in assay [1] it was 66%.
For `CC(C)[C@H](NC(=O)[C@@H]1CCCN1C(=O)[C@@H](NC(=O)c1ccc(C(=O)OC(C)(C)C)cc1)C(C)C)C(=O)c1nc2ccccc2o1`, the Reduction in assay [6] was 29%; in assay [7], -14%. Moreover, the Lw/Bw in the assay with Cricetinae gen. sp. [8] stood at 41.
In the case of `CC(C)[C@H](NC(=O)[C@@H]1CCCN1C(=O)[C@@H](NC(=O)c1ccc(C(=O)NS(=O)(=O)c2ccc(Cl)cc2)cc1)C(C)C)C(=O)c1nc2ccccc2o1`, the values for the Reduction in assay [3] and in assay [1] were 80% and 84%, respectively. For the same molecule, the Dose interval in the assay on Cricetinae gen. sp. [4] came to 6 h.
Regarding `CC(C)[C@H](NC(=O)[C@@H]1CCCN1C(=O)[C@@H](NC(=O)c1ccc(C(=O)NS(=O)(=O)c2ccc(Cl)cc2)cc1)C(C)C)C(=O)c1nc2cc(C(N)=O)ccc2o1`, the pKi at Papain was below 3.70; on Serine protease 1, below 4.30; at Chymotrypsinogen A, 4.04; at Neutrophil elastase, 9.70; at Prothrombin it was below 4.30; in assay [9], below 3.70. Besides, the pKi at Cathepsin G was below 2.70. The molecule further returned a Lw/Bw in assay [5] of 54. Also, the Reduction is 64% in [3] and 53% in [1].
As for `CC(C)[C@H](NC(=O)[C@@H]1CCCN1C(=O)[C@@H](NC(=O)c1ccc(NC(=O)NS(=O)(=O)c2ccccc2)cc1)C(C)C)C(=O)c1nc2ccccc2o1`, the Lw/Bw in [5] came out at 63. The same molecule gave a negative logarithm of the Ki (pKi) on Neutrophil elastase of 9.22. The Reduction in assay [3] was 62%; in assay [1] it was 31%.
`COC(=O)c1ccc(C(=O)N[C@H](C(=O)N2CCC[C@H]2C(=O)N[C@H](C(=O)c2nc3ccccc3o2)C(C)C)C(C)C)cc1`: the Reduction in assay [1] is on record as -5%; in [6], 17%.
For `COc1ccc2oc(C(=O)[C@@H](NC(=O)[C@@H]3CCCN3C(=O)[C@@H](NC(=O)c3ccc(C(=O)NS(=O)(=O)c4ccc(Cl)cc4)cc3)C(C)C)C(C)C)nc2c1`, the Lw/Bw in assay [5] came out at 48. At Neutrophil elastase, the pKi is 9.18. Moreover, the figures for the Reduction in [3] and in assay [1] were 21% and 24%, respectively.
`CC(C)[C@H](NC(=O)[C@@H]1CCCN1C(=O)[C@@H](NC(=O)c1ccc(C(=O)NS(=O)(=O)C(C)C)cc1)C(C)C)C(=O)c1nc2ccccc2o1` returned a Lw/Bw in assay [5] of 68. At Neutrophil elastase, the pKi was 8.82. Besides, the Reduction in assay [3] came out at 60%; in [1], 70%.
Turning to `COC(=O)c1ccc2oc(C(=O)[C@@H](NC(=O)[C@@H]3CCCN3C(=O)[C@@H](NC(=O)c3ccc(C(=O)NS(=O)(=O)c4ccc(Cl)cc4)cc3)C(C)C)C(C)C)nc2c1`, in assay [5], the Lw/Bw was found to be 67. For the same molecule, the pKi at Neutrophil elastase is 10.00. Besides, the Reduction is 71% in [3] and -32% in assay [1].
